ChEMBL document CHEMBL1125904, “Synthesis and anthelmintic activity of 3'-benzoylurea derivatives of 6-phenyl-2,3,5,6-tetrahydroimidazo[2,1-b]thiazole” (1991)

Experiments:
Type in all cases: functional
[1] = system: Heligmosomoides polygyrus; assay: Anthelmintic activity ( in Vivo ) in mouse, as percentage reduction of Nematospiroides dubius at 1000 PPM
Procedure, shortened: (§1)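 Mice infected by oral gavage with 35-40 N. dubius L3 larvae plus 5000 H. nana eggs each. From 24 h post-infection, groups of four fed compound ad lib in powdered lab chow (31-1000 ppm) for 18 days. Killed on day 19; N. dubius counted in duodenum under dissecting microscope. Percent reduction computed from mean worm counts, treated vs untreated control.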

[2] = system: Heligmosomoides polygyrus; assay: Anthelmintic activity ( in Vivo ) in mouse, as percentage reduction of Nematospiroides dubius at 250 PPM; procedure, shortened: as §1
[3] = system: Heligmosomoides polygyrus; assay: Anthelmintic activity ( in Vivo ) in mouse, as percentage reduction of Nematospiroides dubius at 62 PPM; procedure, shortened: as §1
[4] = system: Heligmosomoides polygyrus; assay: Anthelmintic activity ( in Vivo ) in mouse, as percentage reduction of Nematospiroides dubius at 125 PPM; procedure, shortened: as §1
[5] = system: Heligmosomoides polygyrus; assay: Anthelmintic activity ( in Vivo ) in mouse, as percentage reduction of Nematospiroides dubius at 31 PPM; procedure, shortened: as §1
Ovis aries [6] = assay: Anthelmintic activity (in Vivo)in sheep as percentage reduction versus control (by administration of benzimidazole-susceptible L3 larvae of Haemonchus contortus intraruminally)at 10 mg/kg po
Procedure, shortened: (§2)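 Sheep on lucerne/oaten chaff were infected intraruminally on day 0 with benzimidazole-susceptible L3 larvae (H. contortus 6000, O. circumcincta 8000, T. colubriformis 8000). They were allocated on day-27 faecal egg counts and weight (n = 4-7). A single intraruminal dose in 0.5% Na CMC/0.9% saline was given on day 28, with an untreated control per assay. On day 35, adult worms in abomasum and small intestine were counted as % reduction vs control.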

Ovis aries [7] = assay: Anthelmintic activity (in Vivo)in sheep as percentage reduction versus control (by administration of benzimidazole-susceptible L3 larvae of Trichostrongylus colubriformis intraruminally) at 15 mg/kg po; procedure, shortened: as §2
Ovis aries [8] = assay: Anthelmintic activity (in Vivo)in sheep as percentage reduction versus control (by administration of benzimidazole-susceptible L3 larvae of Ostertagia circumcincta intraruminally)at 15 mg/kg po; procedure, shortened: as §2
Ovis aries [9] = assay: Anthelmintic activity (in Vivo)in sheep as percentage reduction versus control (by administration of benzimidazole-susceptible L3 larvae of Haemonchus contortus intraruminally)at 15 mg/kg po; procedure, shortened: as §2
Ovis aries [10] = assay: Anthelmintic activity (in Vivo)in sheep as percentage reduction versus control (by administration of benzimidazole-susceptible L3 larvae of Haemonchus contortus intraruminally)at 5 mg/kg po; procedure, shortened: as §2
Ovis aries [11] = assay: Anthelmintic activity (in Vivo)in sheep as percentage reduction versus control (by administration of benzimidazole-susceptible L3 larvae of Ostertagia circumcincta intraruminally)at 10 mg/kg po; procedure, shortened: as §2
Ovis aries [12] = assay: Anthelmintic activity (in Vivo)in sheep as percentage reduction versus control (by administration of benzimidazole-susceptible L3 larvae of Trichostrongylus colubriformis intraruminally) at 10 mg/kg po; procedure, shortened: as §2
Ovis aries [13] = assay: Anthelmintic activity (in Vivo)in sheep as percentage reduction versus control (by administration of benzimidazole-susceptible L3 larvae of Ostertagia circumcincta intraruminally)at 5 mg/kg po; procedure, shortened: as §2
Ovis aries [14] = assay: Anthelmintic activity (in Vivo)in sheep as percentage reduction versus control (by administration of benzimidazole-susceptible L3 larvae of Trichostrongylus colubriformis intraruminally) at 5 mg/kg po; procedure, shortened: as §2
[15] = system: Heligmosomoides polygyrus; assay: Anthelmintic activity ( in Vivo ) in mouse, as percentage reduction of Nematospiroides dubius at 500 PPM; procedure, shortened: as §1
Ovis aries [16] = assay: Anthelmintic activity (in Vivo)in sheep as percentage reduction versus control (by administration of benzimidazole-susceptible L3 larvae of Trichostrongylus colubriformis intraruminally) at 30 mg/kg po; procedure, shortened: as §2
Ovis aries [17] = assay: Anthelmintic activity (in Vivo)in sheep as percentage reduction versus control (by administration of […] L3 larvae of Trichostrongylus colubriformis intraruminally) at 30 mg/kg po (Benzimidazole resistant strain)
Procedure, shortened: (§3)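 Sheep fed lucerne/oaten chaff were infected intraruminally with L3 larvae of a drug-resistant strain (benzimidazole-resistant; for O. circumcincta, benzimidazole-, levamisole- and morantel-resistant). They were grouped by faecal egg counts (n = 4-7) and dosed once intraruminally on day 28 in 0.5% Na CMC/saline. Adult worms were counted on day 35 as % reduction vs untreated control.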

Ovis aries [18] = assay: Anthelmintic activity (in Vivo)in sheep as percentage reduction versus control (by administration of […] L3 larvae of Haemonchus contortus intraruminally)at 30 mg/kg po (Benzimidazole resistant strain); procedure, shortened: as §3
Ovis aries [19] = assay: Anthelmintic activity (in Vivo) in sheep as percentage reduction versus control (by administration of […] L3 larvae of Ostertagia circumcincta intraruminally)at 30 mg/kg po (Benzimidazole, levamisole and morantel resistant strain); procedure, shortened: as §3
Ovis aries [20] = assay: Anthelmintic activity (in Vivo)in sheep as percentage reduction versus control (by administration of benzimidazole-susceptible L3 larvae of Haemonchus contortus intraruminally)at 30 mg/kg po; procedure, shortened: as §2
Ovis aries [21] = assay: Anthelmintic activity (in Vivo)in sheep as percentage reduction versus control (by administration of benzimidazole-susceptible L3 larvae of Ostertagia circumcincta intraruminally)at 30 mg/kg po; procedure, shortened: as §2
Ovis aries [22] = assay: Anthelmintic activity (in Vivo)in sheep as percentage reduction versus control (by administration of benzimidazole-susceptible L3 larvae of O circumcincta intraruminally)at 5 mg/kg po; procedure, shortened: as §2
Ovis aries [23] = assay: Anthelmintic activity (in Vivo)in sheep as percentage reduction versus control (by administration of benzimidazole-susceptible L3 larvae of H contortus intraruminally)at 5 mg/kg po; procedure, shortened: as §2
Ovis aries [24] = assay: Anthelmintic activity (in Vivo)in sheep as percentage reduction versus control (by administration of benzimidazole-susceptible L3 larvae of H contortus intraruminally)at 10 mg/kg po; procedure, shortened: as §2
Ovis aries [25] = assay: Anthelmintic activity (in Vivo)in sheep as percentage reduction versus control (by administration of benzimidazole-susceptible L3 larvae of T colubriformis intraruminally) at 10 mg/kg po; procedure, shortened: as §2
Ovis aries [26] = assay: Anthelmintic activity (in Vivo)in sheep as percentage reduction versus control (by administration of benzimidazole-susceptible L3 larvae of T colubriformis intraruminally) at 5 mg/kg po; procedure, shortened: as §2
Ovis aries [27] = assay: Anthelmintic activity (in Vivo)in sheep as percentage reduction versus control (by administration of benzimidazole-susceptible L3 larvae of O circumcincta intraruminally)at 10 mg/kg po; procedure, shortened: as §2
Ovis aries [28] = assay: Anthelmintic activity (in Vivo)in sheep as percentage reduction versus control (by administration of benzimidazole-susceptible L3 larvae of Ostertagia circumcincta intraruminally)at 10.9 mg/kg po; procedure, shortened: as §2
Ovis aries [29] = assay: Anthelmintic activity (in Vivo)in sheep as percentage reduction versus control (by administration of benzimidazole-susceptible L3 larvae of Ostertagia circumcincta intraruminally)at 16.4 mg/kg po; procedure, shortened: as §2
Ovis aries [30] = assay: Anthelmintic activity (in Vivo)in sheep as percentage reduction versus control (by administration of benzimidazole-susceptible L3 larvae of Haemonchus contortus intraruminally)at 10.9 mg/kg po; procedure, shortened: as §2
Ovis aries [31] = assay: Anthelmintic activity (in Vivo)in sheep as percentage reduction versus control (by administration of benzimidazole-susceptible L3 larvae of Trichostrongylus colubriformis intraruminally) at 10.9 mg/kg po; procedure, shortened: as §2
Ovis aries [32] = assay: Anthelmintic activity (in Vivo)in sheep as percentage reduction versus control (by administration of benzimidazole-susceptible L3 larvae of Trichostrongylus colubriformis intraruminally) at 16.4 mg/kg po; procedure, shortened: as §2
Ovis aries [33] = assay: Anthelmintic activity (in Vivo)in sheep as percentage reduction versus control (by administration of benzimidazole-susceptible L3 larvae of Haemonchus contortus intraruminally)at 16.4 mg/kg po; procedure, shortened: as §2

| Structure (SMILES) | Reduction [2] [%] | Reduction [3] [%] | Reduction [4] [%] | Reduction [15] [%] | also measured |
| --- | --- | --- | --- | --- | --- |
| O=C(NC(=O)c1ccc(C(=O)c2ccccc2)cc1)Nc1cccc(C2CN3CCSC3=N2)c1 (centres undefined) | 0 | – | – | – | Reduction [1]: 100% |
| COC(=O)Nc1nc2cc([S+]([O-])c3ccccc3)ccc2[nH]1 (centres undefined) [OXFENDAZOLE] | – | 100 | 100 | – | Reduction [5]: 100% |
| O=C(NC(=O)c1c(F)cccc1F)Nc1cccc([C@H]2CN3CCSC3=N2)c1 | 100 | 0 | 26 | 100 | Reduction (Ovis aries [6]): 90%; Reduction (Ovis aries [7]): 98%; Reduction (Ovis aries [8]): 74%; Reduction (Ovis aries [9]): 86%; Reduction (Ovis aries [10]): 74%; Reduction (Ovis aries [11]): 64%; Reduction (Ovis aries [12]): 96%; Reduction (Ovis aries [13]): 56%; Reduction (Ovis aries [14]): 75% |
| c1ccc(C2CN3CCSC3=N2)cc1 (centres undefined) [TETRAMISOLE] | – | 0 | 100 | 100 | – |
| O=C(NC(=O)c1ccc([N+](=O)[O-])cc1)Nc1cccc(C2CN3CCSC3=N2)c1 (centres undefined) | – | – | – | – | Reduction [1]: 0% |
| O=C(NC(=O)c1ccccc1[N+](=O)[O-])Nc1cccc(C2CN3CCSC3=N2)c1 (centres undefined) | – | – | – | 0 | – |
| O=C(NC(=O)c1ccccc1F)Nc1cccc(C2CN3CCSC3=N2)c1 (centres undefined) | – | 40 | 95 | – | Reduction [5]: 0% |
| O=C(NC(=O)c1c(F)cccc1F)Nc1cccc(C2CN3CCSC3=N2)c1 (centres undefined) | 100 | 0 | 76 | 100 | Reduction (Ovis aries [16]): 99%; Reduction (Ovis aries [17]): 92%; Reduction (Ovis aries [7]): 100%; Reduction (Ovis aries [18]): 100%; Reduction (Ovis aries [8]): 75%; Reduction (Ovis aries [9]): 92%; Reduction (Ovis aries [19]): 55%; Reduction (Ovis aries [20]): 98%; Reduction (Ovis aries [21]): 93% |
| O=C(NC(=O)c1ccc(C(F)(F)F)cc1)Nc1cccc([C@H]2CN3CCSC3=N2)c1 | 43 | – | 0 | – | Reduction (Ovis aries [22]): 33%; Reduction (Ovis aries [23]): 27%; Reduction (Ovis aries [24]): 59%; Reduction (Ovis aries [25]): 40%; Reduction (Ovis aries [26]): 15%; Reduction (Ovis aries [27]): 29% |
| COc1ccccc1C(=O)NC(=O)Nc1cccc(C2CN3CCSC3=N2)c1 (centres undefined) | 0 | – | – | – | – |
| COc1ccc(C(=O)NC(=O)Nc2cccc(C3CN4CCSC4=N3)c2)cc1 (centres undefined) | – | – | – | – | Reduction [1]: 0% |
| O=C(NC(=O)c1ccc(Cl)cc1)Nc1cccc(C2CN3CCSC3=N2)c1 (centres undefined) | – | – | – | 0 | – |
| O=C(NC(=O)c1c(Cl)cccc1Cl)Nc1cccc(C2CN3CCSC3=N2)c1 (centres undefined) | – | – | – | 0 | Reduction [1]: 56% |
| Cl.O=C(NC(=O)c1c(F)cccc1F)Nc1cccc(C2CN3CCSC3=N2)c1 (centres undefined) | – | – | – | – | Reduction (Ovis aries [28]): 52%; Reduction (Ovis aries [29]): 82%; Reduction (Ovis aries [30]): 64%; Reduction (Ovis aries [31]): 93%; Reduction (Ovis aries [32]): 99%; Reduction (Ovis aries [33]): 78% |
| O=C(NC(=O)c1ccc(OC(F)(F)F)cc1)Nc1cccc(C2CN3CCSC3=N2)c1 (centres undefined) | 0 | – | – | – | – |
| c1ccc([C@H]2CN3CCSC3=N2)cc1 [LEVAMISOLE] | – | 100 | – | 100 | Reduction [5]: 60% |
| O=C(NC(=O)c1cccc([N+](=O)[O-])c1)Nc1cccc(C2CN3CCSC3=N2)c1 (centres undefined) | 0 | – | – | – | – |
| O=C(NC(=O)c1ccccc1)Nc1cccc(C2CN3CCSC3=N2)c1 (centres undefined) | – | – | – | 0 | Reduction [1]: 59% |
| CC(C)(C)c1ccc(C(=O)NC(=O)Nc2cccc(C3CN4CCSC4=N3)c2)cc1 (centres undefined) | 0 | – | – | – | – |
| N#Cc1ccc(C(=O)NC(=O)Nc2cccc(C3CN4CCSC4=N3)c2)cc1 (centres undefined) | 0 | – | – | – | – |
| O=C(NC(=O)c1ccccc1Cl)Nc1cccc(C2CN3CCSC3=N2)c1 (centres undefined) | 100 | 0 | 56 | – | – |
| O=C(NC(=O)c1ccc(I)cc1)Nc1cccc(C2CN3CCSC3=N2)c1 (centres undefined) | 0 | – | – | – | – |
| O=C(NC(=O)c1cc(F)cc(F)c1)Nc1cccc(C2CN3CCSC3=N2)c1 (centres undefined) | – | – | – | 0 | – |
| O=C(NC(=O)c1ccc(F)cc1)Nc1cccc(C2CN3CCSC3=N2)c1 (centres undefined) | 0 | – | – | 43 | – |
| O=C(NC(=O)c1ccc(C(F)(F)F)cc1)Nc1cccc(C2CN3CCSC3=N2)c1 (centres undefined) | 100 | 43 | 96 | 100 | Reduction [5]: 0% |
